TRPC6 act = activators of mouse TRPC6 channel. Q61143. HEK293-TRPC6 membrane potential dye fluorescence; hits give high values. B-score at 10 µM. 310,000 compounds, 0.13% hits. AID 2550;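 active means B-score of the integrated fluorescence ratio above library mean plus 3 SD, and starting fluorescence ratio within library mean plus 5 SD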;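 further: higher score means more depolarization so channel activation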
TRPC4 inh = TRPC4 (mouse) channel inhibition. Q9QUQ5. HEK293 TRPC4beta/mu-opioid, DAMGO-evoked Fluo4 calcium flux; hits give low values. B-score at 10 µM. 300,000 compounds, 0.39% hits. AID 2247;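 active means B-score over 3 SD under the library average, no early fluorescence shift, positive overall ratio signal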
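material = TRPC4beta/mu-opioid receptor HEK293 cell line | probe or stimulus = sequential submaximal and maximal DAMGO stimulation | compound dosing = one concentration per compound | measured by = Fluo4 Ca2+ flux fluorescence | evaluation = integrated fluorescence ratio relative to baseline, converted to per-well B score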
DNA FID counter = displaces DNA intercalator in HCV helicase counter-screen; DNA fluorescent intercalator displacement, fluorescence; inhibition, % at 7.9 µM; 290,000 compounds, 0.17% hits; AID 1845; in the data active means inhibition above about 37%;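 further: higher means more ethidium bromide displaced from hairpin DNA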
TRPC4 agonist = activators of mouse TRPC4 channel; Q9QUQ5; HEK293 TRPC4beta/mu-opioid, Fluo4 calcium fluorescence; hits give high values; B-score at 10 µM; 310,000 compounds, 0.49% hits; AID 2237;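 active means B-score above 5 SD of library B-scores, and initial fluorescence ratio not above library mean plus 5 SD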;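 further: positive B-score marks a calcium rise read as TRPC4 activation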
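Assay system: HEK293 stable line with TRPC4beta plus mu-opioid receptor; schedule: 45 min room-temperature Fluo4 loading, 110 s read; technique: kinetic Fluo4 calcium fluorescence; evaluation: integrated baseline-normalised fluorescence ratio, converted to per-well B score; controls: buffer (low) and maximal DAMGO (high)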
TRPC4 PAM = allosteric potentiators of mouse TRPC4 channel. Q9QUQ5. HEK293 TRPC4beta/mu-opioid, DAMGO EC20, Fluo-4 Ca2+ flux; hits give high values. B-score at 10 µM. 310,000 compounds, 0.42% hits. AID 2227;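 active means B-score of calcium response area above 5 SD of library B-scores, with initial fluorescence ratio within 5 SD of library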
TRPC6 inh = blocks the mouse TRPC6 cation channel | Q61143 | HEK293-TRPC6, membrane potential dye, ACh-evoked depolarization; hits give low values | B-score at 10 µM | 310,000 compounds, 1.1% hits | AID 2553;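 active means B-score under library mean minus 3 SD, initial fluorescence not abnormally high, positive integrated signal ratio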;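 further: B-score derived from integrated fluorescence ratio over the kinetic read; more negative B-score means stronger inhibition of depolarization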
Each line names hits and unclear results; the compound was inactive in the other large screens. Sampled rows, rich in hits. Any-hit rate of the full collection: about 2.3%.

O=C(c1nc2ccc(Cl)cn2c1CNCC[C@@H]1C[C@@H]2C=C[C@H]1C2)N1CCCCCCC1	TRPC4 agonist 64
COCCN(C(=O)Cn1nnc2ccccc21)C(C(=O)NC1CCCC1)c1cc(OC)ccc1OC (configuration not stated)	TRPC6 act 24.5
Cc1cc(OCCCn2ccnc2)cc(C)c1Cl	TRPC4 agonist 104
COc1cc(C2(c3ccc(O)c(OC)c3)C(=O)Nc3c(C)cc(Br)cc32)ccc1O	TRPC4 PAM 27 (no result: DNA FID counter)
CCOC(=O)C1(CC2CC2)CCN(Cc2cnc(-c3ccc(OC)cc3)nc2)CC1	none
O=C(CCc1ccccc1)Nc1ccnn1C1CCN(C/C=C/c2ccccc2)CC1	TRPC4 inh -6
COc1cccc(CC(=O)N(CCC2=CCCCC2)c2c(N)n(Cc3ccccc3)c(=O)[nH]c2=O)c1	none (no result: DNA FID counter)
COc1cccc(C(C)N(C)Cc2nc(-c3ccoc3)oc2C)c1 (configuration not stated)	none
Cc1ccc(C)c(OCCCCCn2ccnc2)c1	TRPC4 agonist 169
CCCCn1c(N)c(N(CC(C)C)C(=O)Cc2ccc3c(c2)OCCO3)c(=O)[nH]c1=O	none (no result: DNA FID counter)
Cc1ccc(NC(=O)N2CCCC2C(=O)NCCc2ccccc2)cc1 (configuration not stated)	TRPC4 inh -6
CCOC(=O)C1(CC2CC2)CCN(Cc2ccc3cccc(F)c3n2)CC1	TRPC4 inh -8, TRPC4 agonist 45
Cc1cc(-c2ccc(C)c(S(=O)(=O)N3CCN(c4ccc([N+](=O)[O-])cc4)CC3)c2)on1	none
CCOC(=O)C1(Cc2cccc(F)c2)CCN(Cc2cn(CC)nc2C)CC1	TRPC4 agonist 78
CON=C1CCN(c2ncc(C(F)(F)F)cc2Cl)CC1	none
CC(C)c1c(C(=O)N/N=C/c2ccccc2OCc2c(F)cccc2Cl)nnn1-c1nonc1N	none
COc1cc(OC)c(OC)cc1CNC(=O)c1ccc(COc2ccccc2)cc1	none
C/C=C/Cn1c(SCCCc2ccccc2)nc2c1c(=O)[nH]c(=O)n2C	TRPC4 PAM 86
Cc1c(CN2CCC(n3nccc3NC(=O)C3CC3)CC2)[nH]c2ccccc12	TRPC4 agonist 64
C=CCc1cc(Cl)ccc1OCCCn1ccnc1	TRPC4 PAM 19
CCCCCNCc1ccc(OCc2ccc(Cl)nc2)c(OC)c1	none
Cc1c(C(=O)NCCc2ccccc2)oc2ccccc12	TRPC4 PAM 22
Cn1c(CNC(=O)CNC(=O)c2ccc(F)cc2)cc(=O)n(C)c1=O	none
O=C(NC1CCN(Cc2ccccc2)CC1)C1CCCN(S(=O)(=O)c2cccc3nonc23)C1 (configuration not stated)	TRPC4 PAM 10
CCOC(=O)CC(NC(=O)c1cc2cc(Cl)cc(Cl)c2oc1=O)c1cccc([N+](=O)[O-])c1 (configuration not stated)	TRPC4 PAM 21
COc1ccc(C2/C(=C(\O)c3ccc4c(c3)OCCO4)C(=O)C(=O)N2Cc2cccnc2)cc1 (configuration not stated)	none
CCCCCOc1ccc(Br)cc1/C(C)=N/NC1=NCCN1	TRPC6 inh -5.88
Cc1ccoc1C(=O)Nc1cccc2ccccc12	none
COc1cc(OC)cc(C(=O)NCCCN2CCN(CCCNC(=O)c3cc(OC)cc(OC)c3)CC2)c1	TRPC4 agonist 119
O=C(C1CC(=O)N(c2ccc3c(c2)OCCO3)C1)N1CCN(c2cccc(C(F)(F)F)c2)CC1 (configuration not stated)	none (no result: DNA FID counter)
Cc1ccc(S(=O)(=O)N(CC(=O)Nc2ccc(C)cc2C)C(=O)N2CCN(C)CC2)cc1	none (no result: DNA FID counter)

Assay outcomes as filed in PubChem.
